Experimental data reported in publication PMC3268775 (Journal of the American Chemical Society, 2012).
Where a chain is given by its changes, count along the chain named. Numbered stars: 1 amine (or outer) side, 2 acyl side, 3 side chain; on linkers, the order of the positions; unused ones are H or OH. Square brackets hold non-standard residues; d marks the D form. Peptide text beside a SMILES is read from it. * marks the point of attachment. Isonicotinoyl(2-(4-Me-2-Py)) = Cc1ccnc(-c2cc(C(=O)*)ccn2)c1; X1 = O=C([C@H](Cc1c(F)cc(O)c(F)c1F)N[*:1])[*:2]

Columns and labels:
Y731F-α2 [1] = target: T1, Y731F-α2 (Escherichia coli, UniProt P00452, Y731F); assay: [Re^I]* emission lifetime of peptide bound to Y731F-α2; assay type: binding; details: 10 μM peptide, 20 μM α2, pH 8.3
T1 sequence (P00452 1-761 Y731F): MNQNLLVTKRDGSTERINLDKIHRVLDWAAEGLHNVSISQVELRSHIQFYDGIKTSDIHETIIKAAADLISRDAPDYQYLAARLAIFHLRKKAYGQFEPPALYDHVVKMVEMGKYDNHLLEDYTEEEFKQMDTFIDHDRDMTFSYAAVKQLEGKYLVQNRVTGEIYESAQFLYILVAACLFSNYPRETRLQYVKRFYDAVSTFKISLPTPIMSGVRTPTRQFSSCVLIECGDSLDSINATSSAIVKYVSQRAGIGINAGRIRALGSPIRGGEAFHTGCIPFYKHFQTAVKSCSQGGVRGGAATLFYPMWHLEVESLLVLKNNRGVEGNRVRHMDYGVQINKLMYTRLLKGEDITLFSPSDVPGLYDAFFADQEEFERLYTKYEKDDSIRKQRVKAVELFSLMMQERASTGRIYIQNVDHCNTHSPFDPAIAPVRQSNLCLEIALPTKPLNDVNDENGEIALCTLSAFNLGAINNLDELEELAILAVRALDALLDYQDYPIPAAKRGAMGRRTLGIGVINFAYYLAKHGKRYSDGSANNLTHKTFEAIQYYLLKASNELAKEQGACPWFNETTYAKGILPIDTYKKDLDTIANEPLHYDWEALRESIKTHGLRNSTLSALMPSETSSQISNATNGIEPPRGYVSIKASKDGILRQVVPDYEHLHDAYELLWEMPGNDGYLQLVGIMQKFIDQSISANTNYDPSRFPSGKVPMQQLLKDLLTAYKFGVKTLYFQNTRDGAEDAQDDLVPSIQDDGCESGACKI
Outline: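 Time-resolved [Re] emission, monitored at 610 nm. Samples held 10 μM Re-labelled test peptide, 200 μM Ru(NH3)6Cl3, 1 mM CDP and 3 mM ATP in 50 mM sodium borate, pH 8.3, 15 mM MgSO4, 5% glycerol. For the bound state, 20 μM His6-tagged E. coli α2 mutant was added. Samples were equilibrated 3 min at 23 °C and measured while flowing. Lifetimes came from weighted least-squares fits of averaged traces.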

Y731F-α2 [2] = target: T1, Y731F-α2; assay: Flash-quench transient absorption: •F3Y radical in presence of Y731F-α2; assay type: biochemical
C439S-α2 = target: T2, C439S-α2 (Escherichia coli, UniProt P00452, C439S); assay: Flash-quench transient absorption: •F3Y radical in presence of C439S-α2; assay type: biochemical
T2 sequence (P00452 1-761 C439S): T1 sequence (P00452 1-761 Y731F) with C439S, F731Y

[3] = C439S-α2, average across three wavelengths (395, 410, 425 nm)

CC[C@H](C)[C@H](NC(=O)[C@H](CCC(N)=O)NC(=O)CNC(=O)[C@@H](NC(=O)[C@H](CC(C)C)NC(=O)[C@H](Cc1c(F)cc(O)c(F)c1F)NC(=O)c1ccnc(-c2cc(C)ccn2)c1)C(C)C)C(=O)N[C@@H](CC(=O)O)C(=O)N[C@@H](CO)C(=O)N[C@@H](CCC(=O)O)C(=O)N[C@H](C(=O)N[C@@H](CC(=O)O)C(=O)N[C@H](C(=O)N[C@@H](CC(=O)O)C(=O)N[C@@H](CC(=O)O)C(=O)N[C@@H](CC(C)C)C(=O)N[C@@H](CO)C(=O)N[C@@H](CC(N)=O)C(=O)N[C@@H](Cc1ccccc1)C(=O)N[C@@H](CCC(N)=O)C(=O)N[C@@H](CC(C)C)C(=O)O)[C@@H](C)O)C(C)C [[Re]–F3Y–βC19] ({Isonicotinoyl(2-(4-Me-2-Py))}-[X1]LVGQIDSEVDTDDLSNFQL-OH; N-terminus and C-terminus assumed)
[Re^I]* emission lifetime, "on" state (Y731F-α2 [1]): 29 ns
radical lifetime change / radical injection (in words) (Y731F-α2 [2]; Y731F-α2): cannot competently inject the radical into α2
•F3Y lifetime τ410 (Y731F-α2 [2]; Y731F-α2, 410 nm, monoexponential, 50 μM peptide, 100 μM α2, pH 8.3): 14.2 ± 0.2 μs
•F3Y lifetime τ425 (Y731F-α2 [2]; Y731F-α2, 425 nm, monoexponential, 50 μM peptide, 100 μM α2, pH 8.3): 16.5 ± 0.4 μs
portion of peptide N-terminus in the "on" conformer (Y731F-α2 [2]; Y731F-α2, from amplitude of the •F3Y lifetime): 20–30%
radical lifetime change / radical injection (in words) (Y731F-α2 [2]; Y731F-α2, listed as [Re]–•F3Y–βC19): no significant change in radical lifetime
•F3Y radical decay profile (in words) (C439S-α2; C439S-α2): biexponential decay owing to the contribution of a significantly shorter lifetime component
•F3Y radical decay: small amplitude component ("on" state) (C439S-α2; C439S-α2): 20%
amplitude of long phase (C439S-α2; C439S-α2, 395 nm): 81%
amplitude of short phase (C439S-α2; C439S-α2, 395 nm): 19%
•F3Y lifetime, short phase (C439S-α2; C439S-α2, 395 nm, biexponential): 2.2 ± 1 μs
•F3Y lifetime, long phase (C439S-α2; C439S-α2, 395 nm, biexponential, 50 μM peptide, 100 μM C439S-α2, 1 mM Ru(NH3)6Cl3, 1 mM CDP, 3 mM ATP, borate pH 8.3): 17.3 ± 0.9 μs
•F3Y lifetime, "off" state (C439S-α2; [3]): 16.9 ± 0.7 μs
•F3Y lifetime, "on" state (C439S-α2; [3]): 2.5 ± 1.0 μs
